In PMC5143172 (Leukemia, 2016):
Blank lines part the entries; values can stand above or below the compound they belong to.

Assays:
[1] = test system: Eμ-TCL1 leukemic splenocytes; assay: Eμ-TCL1-C57BL/6 transplant mouse model of CLL; format: in vivo, C57BL/6 mice
Summary of the method: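 CD19+CD5+ splenocytes (1×10^7) from an Eμ-TCL1 donor with active leukemia (>10% CD45+CD5+CD19+ in blood) and splenomegaly were injected into C57BL/6 mice by tail vein. At onset (≥10% CD45+CD5+CD19+), mice were randomized to oral gavage with vehicle (0.5% methylcellulose/1% Tween80), test compound 15 mg/kg daily or twice weekly, or ibrutinib 20 mg/kg. Blood flow cytometry was done weekly and spleen volume measured at euthanasia. Kaplan-Meier/log-rank, mixed-effects model, ANOVA (log-transformed, Dunnett).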

primary CLL cells [2] = assay: Cytotoxicity in primary CLL cells by MTS; format: cell-based, Human; conditions: 48h (24h in Supplementary Figure 6)
primary CLL cells [3] = assay: Apoptosis of primary CLL cells by annexin-V/PI in FBS or human serum; format: cell-based; conditions: 10% fetal bovine serum or human serum, 24h
XPO1 [4] = target: T1, XPO1 (Homo sapiens, UniProt O14980); assay: XPO1 total protein in primary CLL cells; format: cell-based; conditions: 0.5 μM
Summary of the method: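 Freshly isolated patient CLL cells were treated with DMSO or 0.5 μM compound and harvested at 2, 4, 8 and 18 h (N=3). Cells were lysed in RIPA buffer, resolved by SDS-PAGE and immunoblotted for XPO1. Signal was detected by chemiluminescence and quantified by densitometry.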

Brain penetration, mouse = format: in vivo
Brain penetration, rat = format: in vivo
ABC-DLBCL cell lines = assay: Proliferation of ABC-DLBCL cell lines by MTS; format: cell-based
p53 = assay: Confocal microscopy of p53 localization in MV4-11; format: cell-based; conditions: MV4-11, confocal microscopy
Summary of the method: (§1)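 About 200,000 cells were cytospun onto slides, then fixed, permeabilized, blocked and immunostained for p53 (MV4-11) or NPM1 (OCI-AML3). DNA was counterstained with DAPI, and subcellular localization was imaged by confocal microscopy using merged channels.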

NPM1 = assay: Confocal microscopy of NPM1 localization in OCI-AML3; format: cell-based
Summary of the method: as §1

GC-DLBCL cell lines = assay: Proliferation of GC-DLBCL cell lines by MTS; format: cell-based
MV4-11 = MV4-11 xenograft mouse model of AML; format: in vivo, NSG mice; conditions: day 21
[5] = Brain penetration, monkey; format: in vivo
XPO1 [6] = target: T2, XPO1 (Saccharomyces cerevisiae, UniProt P30822, DEL377-413/T539C); assay: Reversibility of inhibitor conjugation to XPO1; format: biochemical; conditions: 10uM inhibitor; dialysis or DTT, 24 hours
Summary of the method: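 XPO1 was incubated in triplicate with 10 μM inhibitor, then dialysed or treated with DTT. It was then used in a binding assay with RanGTP and immobilized GST-MVM NES, with bound proteins resolved by SDS-PAGE and Coomassie staining. XPO1 band intensities were quantified and expressed as percentage of DMSO-treated controls.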

XPO1 [7] = target: T1, XPO1; assay: XPO1 degradation by SINE compound treatment in HT1080 cells; format: cell-based; conditions: 25-1000 nM, 18 hours
XPO1 [8] = target: T2, XPO1; assay: Pull-down inhibition assay of XPO1 with immobilized NESs; format: biochemical; conditions: 10uM inhibitor
Summary of the method: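 Purified recombinant yeast XPO1 (2 μM) was pre-incubated with RanGTP (10 μM) and 10 μM inhibitor for varying times at 4°C. The mixture was rotated with immobilized GST-PKI NES for 1 h. After extensive washing, bound protein was resolved by SDS-PAGE and stained with Coomassie Blue.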

primary AML samples = assay: Proliferation assay; format: cell-based; conditions: Homo sapiens
Summary of the method: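 Primary AML cells came from blood or frozen bone marrow of three newly diagnosed, untreated patients, collected under informed consent. Viability was measured by WST-1 assay after treatment with the test compound.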

IkB = assay: Nuclear retention of IkB in CLL cells; format: cell-based, Human; conditions: 0.5 μM
Summary of the method: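 Treated primary CLL cells were fractionated into nuclear extracts with a commercial kit. Proteins were resolved by SDS-PAGE and probed with anti-IκB antibodies. Bands were detected by chemiluminescence and quantified by densitometry.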

[9] = Plasma accumulation after repetitive dosing; format: in vivo; conditions: data not shown

T1 sequence (O14980 whole entry): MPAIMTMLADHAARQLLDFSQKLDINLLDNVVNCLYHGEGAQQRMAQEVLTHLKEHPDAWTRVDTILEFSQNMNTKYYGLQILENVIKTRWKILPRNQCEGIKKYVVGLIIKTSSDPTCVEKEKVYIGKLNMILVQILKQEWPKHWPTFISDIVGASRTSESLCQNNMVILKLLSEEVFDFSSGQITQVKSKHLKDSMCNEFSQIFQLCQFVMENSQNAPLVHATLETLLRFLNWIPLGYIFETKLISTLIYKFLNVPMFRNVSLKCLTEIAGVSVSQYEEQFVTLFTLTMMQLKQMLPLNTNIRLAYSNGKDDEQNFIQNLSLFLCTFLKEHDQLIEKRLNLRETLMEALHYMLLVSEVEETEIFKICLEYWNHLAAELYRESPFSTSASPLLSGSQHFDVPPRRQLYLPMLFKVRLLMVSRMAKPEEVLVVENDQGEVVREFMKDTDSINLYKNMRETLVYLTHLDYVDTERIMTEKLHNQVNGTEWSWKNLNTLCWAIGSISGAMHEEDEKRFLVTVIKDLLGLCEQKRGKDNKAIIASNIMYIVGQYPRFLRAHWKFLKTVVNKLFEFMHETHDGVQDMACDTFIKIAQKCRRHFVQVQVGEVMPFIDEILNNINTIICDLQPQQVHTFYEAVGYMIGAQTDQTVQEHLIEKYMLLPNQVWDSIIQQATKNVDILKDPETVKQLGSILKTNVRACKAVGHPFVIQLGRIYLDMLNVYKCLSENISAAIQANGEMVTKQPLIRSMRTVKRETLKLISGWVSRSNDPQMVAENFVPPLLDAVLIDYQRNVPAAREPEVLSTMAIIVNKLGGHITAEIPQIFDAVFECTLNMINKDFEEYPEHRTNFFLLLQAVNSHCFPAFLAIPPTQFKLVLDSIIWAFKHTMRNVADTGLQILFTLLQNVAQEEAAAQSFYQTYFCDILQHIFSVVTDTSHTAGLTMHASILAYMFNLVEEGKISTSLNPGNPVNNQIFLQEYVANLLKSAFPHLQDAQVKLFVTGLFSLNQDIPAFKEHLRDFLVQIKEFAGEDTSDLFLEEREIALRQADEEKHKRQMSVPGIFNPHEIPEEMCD

- Time post-treatment at which XPO1 total protein was decreased (XPO1 [4]): ≤ 4 h
- Mean Concentration at 2h post dose Brain (Brain penetration, mouse; Mouse, po 5 mg/kg): 105 ng·h/g
- Mean Concentration at 2h post dose Plasma (Brain penetration, mouse; Mouse, po 5 mg/kg): 550 ng·h/mL
- Kp at 2 h (Brain penetration, mouse; mouse, brain/plasma, po, 5 mg/kg): 0.19
- Mean Concentration at 2h post dose Brain (Brain penetration, rat; Rat, po 5 mg/kg): 70 ng·h/g
- Mean Concentration at 2h post dose Plasma (Brain penetration, rat; Rat, po 5 mg/kg): 320 ng·h/mL
- Kp at 2 h (Brain penetration, rat; rat, brain/plasma, po, 5 mg/kg): 0.22
- Mean Concentration at 2h post dose Brain ([5]; Monkey, po 10 mg/kg): <32 ng·h/g
- Mean Concentration at 2h post dose Plasma ([5]; Monkey, po 10 mg/kg): 1310 ng·h/mL
- Kp at 2 h ([5]; monkey, brain/plasma, po, 10 mg/kg): < 0.02
- Reversibility of conjugation to XPO1 (XPO1 [6]): slowly reversible manner
- Incubation time with XPO1 to completely inhibit XPO1 binding to PKI NES (XPO1 [8]): 60 min
SMILES: NC(=O)/C(=C/n1cnc(-c2cc(C(F)(F)F)cc(C(F)(F)F)c2)n1)c1cncnc1 [KPT-8602]
- Median OS ([1]; Fig.4A cohort, 15 mg/kg daily, oral gavage, vehicle 33 days): 70 days
- Percentage of CD5+ B-cells in peripheral blood vs vehicle or KPT-8602 2x/week ([1]; Fig.4B, 15 mg/kg daily, three weeks post-treatment, p<0.001): significantly lower
- Spleen size at study removal vs all other groups ([1]; Fig.4C, 15 mg/kg daily, p<0.001): significantly smaller
- Spleen size vs vehicle or ibrutinib alone ([1]; Fig.4F cohort, KPT-8602 15 mg/kg daily, p<0.001): significantly smaller
- Change in body weight ([1]; daily treatment, after 28 days): did not cause a significant change in body weight
- Killing of primary CLL cells vs vehicle (primary CLL cells [2]): induced dose-dependent killing of primary CLL cells
- Apoptosis of CLL cells in FBS and HS (primary CLL cells [3]): effective in inducing apoptosis of CLL cells in both FBS and HS
- Proliferation of ABC-DLBCL cell lines (ABC-DLBCL cell lines): inhibited proliferation
- Accumulation of p53 in the nucleus (p53): significant accumulation
- Accumulation of NPM1 in the nucleus (NPM1): significant accumulation
- Proliferation of GC-DLBCL cell lines (GC-DLBCL cell lines): inhibited proliferation
- White blood cell count (WBC) vs vehicle (MV4-11; 15 mg/kg daily and x2/week): significantly reduced WBC
- XPO1 degradation (XPO1 [7]): induces XPO1 degradation in HT1080 cells in a dose-dependent manner
- IC50 (primary AML samples): 300 nM
- Time of treatment to nuclear retention of IkB (IkB): ≤ 8 h
- Accumulation in plasma after repetitive dosing [9]: does not accumulate in plasma after repetitive dosing

- Time post-treatment at which XPO1 total protein was decreased (XPO1 [4]): ≤ 4 h
- Incubation time with XPO1 to completely inhibit XPO1 binding to PKI NES (XPO1 [8]): 60 min
SMILES: O=C(/C=C\n1cnc(-c2cc(C(F)(F)F)cc(C(F)(F)F)c2)n1)NNc1cnccn1 [KPT-330, selinexor, reference compound]
- White blood cell count (WBC) vs vehicle (MV4-11; 20 mg/kg 2x/week): significantly reduced WBC
- IC50 (primary AML samples): 100 nM
- Time of treatment to nuclear retention of IkB (IkB): ≤ 8 h

SMILES: C=CC(=O)N1CCC[C@@H](n2nc(-c3ccc(Oc4ccccc4)cc3)c3c(N)ncnc32)C1 [ibrutinib, reference compound]
- Median OS ([1]; Fig.4D cohort, ibrutinib 20 mg/kg daily, vehicle 20 days): 26 days
